Most compounds without a hit are left out; they make up all but 3% or so of the library.
DSG3 Ab inh: inhibitors of pemphigus antibody binding to DSG3, primary screen, biochemical, bead-based, flow cytometry, scFv-GFP; Desmoglein-3 (Homo sapiens), P32926; DSG3-coupled beads, scFv-anti-DSG3-GFP binding; active compounds read low; binding (percent of control), % at 10 µM; 0.48% of 310,000 active; AID 588358, 2011;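 active = binding more than 3 SD below its plate's average and above zero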;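 also: hits lower antibody fragment binding to DSG3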
HNF4A DNA FP: change in binding of human HNF4A to DNA, primary screen, biochemical, fluorescence polarization, FITC-DNA; Hepatocyte nuclear factor 4-alpha (Homo sapiens), P41235; activity change, % at 10 µM; 0.3% of 360,000 active; 1 h; in the data active = activity change above about 30%, passing the limit was not always enough
Target sequence (P41235 whole entry, looked up): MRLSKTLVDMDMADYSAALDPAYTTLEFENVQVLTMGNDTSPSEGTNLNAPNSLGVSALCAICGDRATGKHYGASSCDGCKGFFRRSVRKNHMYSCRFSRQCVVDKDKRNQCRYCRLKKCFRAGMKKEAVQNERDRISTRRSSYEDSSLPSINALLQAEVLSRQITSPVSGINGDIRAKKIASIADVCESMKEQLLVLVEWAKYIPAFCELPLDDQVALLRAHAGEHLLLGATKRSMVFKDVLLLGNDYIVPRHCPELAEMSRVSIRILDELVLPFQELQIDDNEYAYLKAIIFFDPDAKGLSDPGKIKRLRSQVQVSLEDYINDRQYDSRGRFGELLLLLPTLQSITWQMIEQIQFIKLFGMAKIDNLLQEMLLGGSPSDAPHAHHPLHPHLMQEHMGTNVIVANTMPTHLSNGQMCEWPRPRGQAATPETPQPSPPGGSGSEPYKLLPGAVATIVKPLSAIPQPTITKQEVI
Myeloid diff 2: induction of myeloid progenitor differentiation, primary screen, cell-based, flow cytometry, MLPCN library | ER-HoxA9 myeloid progenitors, lysozyme-GFP differentiation | AID 624256, 2012 | 1% of 360,000 active | calls only at 10 µM;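 active = normalized GFP-positive differentiation at or above the plate's own cutoff, the solvent-only control mean plus 3 SD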;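 also: cells exposed to compound for four days before flow analysis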
Granule exo inh: LAMP-1 surface exposure blockers, TALL-104 cells – cell-based, flow cytometry, MLPCN library, primary screen. TALL-104 LAMP-1 surface exposure; cells stimulated with thapsigargin and PMA. inhibition, % at 10 µM. 0.66% of 360,000 active. AID 651702, 2012;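 active = inhibition above about 55%, limit read from the data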
H9c2 protect: cardioprotection against H2O2-induced cell death, primary screen, uHTS, H9c2 cells, ATPLite luminescence; protection from H2O2 cell death, % at 20 µM; H9c2 cardiomyocytes, H2O2 injury protection, 2 h; 0.63% of 360,000 active;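 active = compounds giving at least 50% protection of heart cells from peroxide-induced death in the single-dose screen, raw or plate-pattern-corrected value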;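 also: 0% = DMSO wells with peroxide and 100% = DMSO wells without peroxide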
SENP1 inh: human SENP1 catalytic domain inhibitors, primary screen, biochemical, FRET, uHTS. Sentrin-specific protease 1 (Homo sapiens), Q9P0U3. recombinant SENP1 catalytic domain, CyPet-SUMO1-YPet FRET cleavage. inhibition, % at 10 µM. 0.21% of 360,000 active;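 active = inhibition at least 30% at 10 µM, raw YFP signal under a set limit, fluorescence ratio 0.5 to 1.5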;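 also: 0% = enzyme with DMSO and 100% = no enzyme wells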
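Compound: 10 µM single point, 0.5% DMSO; Test system: hSENP1 catalytic domain, recombinant; Timing: 50 min reaction at room temperature; Technique: FRET, CFP and YFP emission; Control set: no-enzyme wells low, DMSO-plus-enzyme wells high control.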
Myeloid diff CP1: inducers of myeloid progenitor differentiation, confirmation, cell-based, GFP/Mac1 flow cytometry, cherry pick 01; shares compounds with Myeloid diff 2; ER-HoxA9 myeloid progenitors, GFP/Mac1 double-positive flow; calls only; 2% of 2,300 active; AID 651706, 2012;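 active = share of green or green-and-red cells above 9 and 9% in run 1 or 4 and 3% in run 2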
GFP autofluor: counter-screen for myeloid differentiation promoters: compound fluorescence; shares compounds with Myeloid diff 2; ER-HoxA9 myeloid progenitors, no estrogen, GFP autofluorescence flow cytometry; vehicle wells 0%, positive control 100%; fluorescence response, % (test concentration not listed); 7.4% of 2,300 active; AID 651707;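 active = over 5% cells positive for green fluorescent reporter, or over 2% positive for both it and APC stain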;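 also: range taken on the double positive population between DMSO and positive control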
Numbers without * were called inactive.

Results for c1ccc(COc2ncnc3c2ncn3CCCN2CCN(c3ncccn3)CC2)cc1 ?
DSG3 Ab inh: 112; HNF4A DNA FP: -2; Myeloid diff 2: inactive; Granule exo inh: 1; H9c2 protect: -5; SENP1 inh: 0; Myeloid diff CP1: inactive; GFP autofluor: 0

What do the screens show for `Nc1sc(-c2ccccc2)cc1-c1n[nH]c(=S)n1C1CCCCC1`?
DSG3 Ab inh: 98; HNF4A DNA FP: 7; Granule exo inh: 18; H9c2 protect: -8; SENP1 inh: 5

What do the screens show for `CC(C)(C)c1ccc(C(=O)NC(Cc2ccccc2)C(=O)O)cc1` (centres undefined)?
DSG3 Ab inh: 103; HNF4A DNA FP: -1; Myeloid diff 2: inactive; Granule exo inh: 1; H9c2 protect: 4; SENP1 inh: 0; Myeloid diff CP1: inactive; GFP autofluor: 0

How did CCCCC(=O)OCC(=O)c1cc(C)n(-c2c(C)n(C)n(-c3ccccc3)c2=O)c1C do in these assays?
DSG3 Ab inh: 101; HNF4A DNA FP: 0; Myeloid diff 2: inactive; Granule exo inh: 1; H9c2 protect: 6; SENP1 inh: -1; Myeloid diff CP1: inactive; GFP autofluor: 0

Results for CC(C)(C)OC(=O)C[C@@H]1C/C=C\C[C@H](CC(=O)N[C@H](CO)Cc2ccccc2)C(=O)N[C@@H](Cc2ccccc2)COC1=O ?
DSG3 Ab inh: 108; HNF4A DNA FP: -4; Myeloid diff 2: inactive; Granule exo inh: 4; H9c2 protect: 27; SENP1 inh: -1; Myeloid diff CP1: inactive; GFP autofluor: 0

What do the screens show for `CCS(=O)(=O)C1=NN2C(=N)/C(=C\c3ccc(OS(=O)(=O)c4ccccc4)cc3)C(=O)N=C2S1`?
DSG3 Ab inh: 102; HNF4A DNA FP: -3; Myeloid diff 2: inactive; Granule exo inh: -4; H9c2 protect: -3; SENP1 inh: -4

Results for CCCC(NC(=O)CCc1c(C)c2cc3c4c(oc3c(C)c2oc1=O)CCCC4)C(=O)O (centres undefined) ?
DSG3 Ab inh: 100; HNF4A DNA FP: 0; Myeloid diff 2: inactive; Granule exo inh: -7; H9c2 protect: -2; SENP1 inh: -17

Results for CN1OC[C@@H]2CN(S(=O)(=O)c3ccccc3)[C@H](c3ccc(N4CCCCC4)cc3)C[C@@H]21 ?
HNF4A DNA FP: 8; Myeloid diff 2: inactive; Granule exo inh: -2; H9c2 protect: 2; SENP1 inh: 0

How did CCCNS(=O)(=O)c1cccc(C(=O)NC2CCCc3ccccc32)c1 (centres undefined) do in these assays?
DSG3 Ab inh: 106; HNF4A DNA FP: -2; Myeloid diff 2: inactive; Granule exo inh: -4; H9c2 protect: -5; SENP1 inh: 1; Myeloid diff CP1: inactive; GFP autofluor: 0

Results for Cc1ccc(S(=O)(=O)N(C)CC(=O)NNC(=O)Cc2cccc(F)c2)cc1 ?
DSG3 Ab inh: 97; HNF4A DNA FP: 0; Myeloid diff 2: inactive; Granule exo inh: 1; H9c2 protect: -2; SENP1 inh: 2

How did CCCCn1nc(NC(=O)CCC)c2cc3cc(OC)ccc3nc21 do in these assays?
DSG3 Ab inh: 103; HNF4A DNA FP: -4; Myeloid diff 2: inactive; Granule exo inh: -8; H9c2 protect: 13; SENP1 inh: -21; Myeloid diff CP1: inactive; GFP autofluor: 0

What do the screens show for `CC1CCCC(NC(=O)CCCCCn2c(=S)[nH]c3ccsc3c2=O)C1C` (centres undefined)?
DSG3 Ab inh: 107; HNF4A DNA FP: 1; Myeloid diff 2: inactive; Granule exo inh: 1; H9c2 protect: -3; SENP1 inh: 0

What do the screens show for `CCOc1ccc(N(CC(=O)Nc2ccc(C)cc2)S(=O)(=O)c2c(C)noc2C)cc1`?
DSG3 Ab inh: 105; HNF4A DNA FP: -1; Myeloid diff 2: active; Granule exo inh: 7; H9c2 protect: -8; SENP1 inh: -2; Myeloid diff CP1: inactive; GFP autofluor: 1

What do the screens show for `COc1ccc(-c2csc3ncn(-c4ccccc4OC)c(=O)c23)cc1OC`?
DSG3 Ab inh: 105; HNF4A DNA FP: -5; Myeloid diff 2: active; Granule exo inh: -4; H9c2 protect: 18; SENP1 inh: 0; Myeloid diff CP1: inactive; GFP autofluor: 0

Results for COC(=O)C(C(=O)OC)C(CC(=O)c1ccc(Br)cc1)c1ccccc1 (centres undefined) ?
DSG3 Ab inh: 127; HNF4A DNA FP: -4; Myeloid diff 2: inactive; Granule exo inh: 1; H9c2 protect: -2; SENP1 inh: 2

Results for Cc1cccc(C)c1N1CCN(C(=O)c2ccc3c(c2)OCO3)CC1 ?
DSG3 Ab inh: 102; HNF4A DNA FP: -2; Myeloid diff 2: inactive; Granule exo inh: -2; H9c2 protect: 5; SENP1 inh: 1

Results for O=C(Nc1ccncc1)c1ccc(Cl)c(S(=O)(=O)N2CCc3ccccc32)c1 ?
DSG3 Ab inh: 102; HNF4A DNA FP: 2; Myeloid diff 2: inactive; Granule exo inh: 11; H9c2 protect: -15; SENP1 inh: 1; Myeloid diff CP1: inactive; GFP autofluor: 1

How did Cc1noc(C)c1C(=O)N(CC(C)C)c1nc2ccccc2s1 do in these assays?
HNF4A DNA FP: 1; Myeloid diff 2: inactive; Granule exo inh: -2; H9c2 protect: 4; SENP1 inh: 0

Results for O=C1Cc2cccc(=O)c(O)c2C(=O)O1 ?
DSG3 Ab inh: 98; HNF4A DNA FP: -38; Myeloid diff 2: inactive; Granule exo inh: -3; H9c2 protect: 1; SENP1 inh: -1

What do the screens show for `N#CCC(=O)Nc1ccc(C(=O)OC(C(=O)Nc2ccc([N+](=O)[O-])cc2Br)c2ccccc2)cc1` (centres undefined)?
DSG3 Ab inh: 87; HNF4A DNA FP: 14; Myeloid diff 2: inactive; Granule exo inh: -6; H9c2 protect: -11; SENP1 inh: -6

Results for CC(=O)N/N=C/c1cc(C(C)(C)C)cc(/C=N/NC(C)=O)c1O ?
DSG3 Ab inh: 95; HNF4A DNA FP: -43; Myeloid diff 2: active; Granule exo inh: 8; H9c2 protect: 43; SENP1 inh: -23; Myeloid diff CP1: inactive; GFP autofluor: 0

Screening data as filed in PubChem.
